Here are results for seven molecules from PMC11830134 (BioImpacts : BI, 2023).

Data set [1] is described as follows: Surface tension and critical micelle concentration, Du Noüy ring method. Type of data set: physicochemical. As to conditions: aqueous, 25±0.5 °C; mean ± SD, n=3. In short, it runs like this:
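Aqueous solutions freshly made at twice the predicted solubility as starting concentration. Du Noüy platinum ring force tensiometer, 25±0.5 °C; ring fully immersed, then slowly lifted, and force at detachment converted to surface tension. Static-zone surface tension compared with deionized water. Triplicate measurements.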

Data set [2] is described as follows: Short-term stability of aqueous solutions. The class given is physicochemical. The note with it: aqueous solutions at −20, 4, 25 and 37 °C, compared with fresh samples. Summed up:
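Test peptide aqueous solutions at set concentrations, held at −20, 4, 25 and 37 °C for 72 h. Then quantified by ESI triple-quad MS in flow-injection mode (direct infusion from autosampler). Expressed relative to fresh samples of the same initial concentration.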

Data set [3] in a line: Ex-vivo skin permeation, Franz diffusion cells. The note with it: for Residual drug in the donor phase / Flux / Permeated drug through the skin: rat skin, mean ± SD, n=3; for Residual drug in the donor phase: after 48h; for Flux / Permeated drug through the skin: saturated solution donor; for Flux: 37 °C; for Flux / Unrecovered/ trapped drug: 48h; for Permeated drug through the skin: over 48h; for Unrecovered/ trapped drug: total applied minus permeated and donor-recovered amounts. The class given is in vitro ADME, Sprague-Dawley rats. In short, it runs like this:
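Full-thickness abdominal skin from ~8-week male Sprague-Dawley rats (220-250 g), taken after isoflurane anaesthesia, mounted in upright Franz cells (2.0 cm2). Donor: peptide at saturated solubility, set from predicted logS. Receptor: 5 mL 10% (v/v) hydroethanolic solution, 37±0.5 °C, 300 rpm, 48 h. 1 mL sampled at 1-48 h with replacement, stored -20 °C, quantified by ESI-MS flow injection. Flux from permeated amount versus time.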

For data set [4] the following is noted: cited from earlier work.
The conditions of data set [5]: equilibrium zone, water; cited from earlier work.
The conditions of data set [6]: cited from earlier work. This is another data set of the same source.

Where “and” joins values, the source holds several entries; their conditions need not be identical. Equal entries are not always repeated.

`CCCCCCCC(=O)N[C@@H](CCCCN)C(=O)N[C@H](C(=O)O)[C@@H](C)O` [Compound C8-KT] had a CMC in data set [1] of 194.95 ± 0.05 mg/L. In addition, the “stability range in the aqueous medium after 72 hours” value (shortened to “stability range”) in data set [2] is on record as 98.9-101.6%. Moreover, in data set [3], the “Residual drug in the donor phase” value is reported as 21.29±3.851%; the Flux turned out to be 1.084±0.085 µg/cm^2 /h; the “Permeated drug through the skin” value is 33.2% and 33.24±9.562%; the Unrecovered/ trapped drug entry is “≈ 34%”.

For `CCCCCCCCCC(=O)N[C@@H](CCCCN)C(=O)N[C@H](C(=O)O)[C@@H](C)O` [Compound C10-KT], in data set [1], the CMC was determined as 42.24 ± 0.06 mg/L. The “stability range” value in data set [2] is listed as 96.6-103.7%. In data set [3], the “Residual drug in the donor phase” value was determined as 55.23±3.377%; the Flux amounted to 0.032±0.009 µg/cm^2 /h; the “Permeated drug through the skin” value was 2.3% and 2.314±1.087%; the Unrecovered/ trapped drug entry is on record as “≈42%”.

`CCCCCCCCCCCC(=O)N[C@@H](CCCCN)C(=O)N[C@H](C(=O)O)[C@@H](C)O` [Compound C12-KT]: the CMC in data set [1] came to 15.31 ± 0.05 mg/L. Besides, in data set [2], the “stability range” value is given as 96.2-101.8%. In data set [3], the “Residual drug in the donor phase” value is listed as 21.49±7.454%; the Flux amounted to 0.016±0.006 µg/cm^2 /h; the “Permeated drug through the skin” value is 0.5% and 0.499±0.070%; the Unrecovered/ trapped drug entry was “≈78%”.

In data set [1], `CCCCCCCCCCCCCCCC(=O)N[C@@H](CCCCN)C(=O)N[C@H](C(=O)O)[C@@H](C)O` [Compound C16-KT, reference compound] registered a CMC of 1.89 ± 0.44 mg/L. Besides, the “stability range” value in data set [2] is recorded as 93.2-104.2%. Moreover, in data set [3], the “Residual drug in the donor phase” value turned out to be 4.197±1.308%; the Flux worked out at 0.001±0.000 µg/cm^2 /h; the “Permeated drug through the skin” value is 2.6% and 2.628±0.368%; the Unrecovered/ trapped drug result is reported as “≈93%”.

On to `C[C@@H](O)[C@H](NC(=O)[C@@H](N)CCCCN)C(=O)O` [KT, lysine-threonine, reference compound], for which the “stability range” value in data set [2] is 99.7-100.3%. Besides, in data set [3], the “Residual drug in the donor phase” value was 97.7% and 97.73±1.688%; the Flux was determined as 0.003±0.000 µg/cm^2 /h; the “Permeated drug through the skin” value is 0.004% and 0.004±0.001%.

The term logP denotes the decadic logarithm of the partition coefficient of the neutral form, usually between octanol and water. For Pal-KTTKS, the log partition coefficient (logP) in data set [4] is given as 3.72. Besides, in data set [5], the experimental surface tension is on record as 50.3±0.40 mN/m. Moreover, the “accumulation in the epidermis” value in data set [6] is on record as 48%.

Take “lysine-threonine-threonine-lysine-serine [KTTKS]”: the logP in data set [4] is -3.54. The experimental surface tension in data set [5] is reported as 69.00±2.7 mN/m.
